Screening data deposited in PubChem by The Scripps Research Institute Molecular Screening Center.
CHRM5 PAM = positive allosteric modulators of human muscarinic M5 receptor; P08912; CHO-K1 hM5, Fluo-8 calcium, ACh EC20 PAM; 0% = ACh EC20, 100% = ACh EC100; activation, % at 3 µM; hit rate 0.3% among 360,000;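 active = activation above the run cutoff, the mean activation of all test compounds plus 3 SD, cut at about 18% in these data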
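Test system: CHO-K1 hM5 cells / Doses: single-point, 3 µM nominal / Times: Post-acetylcholine fluorescence recording 140 s / Technique: Fluo-8 calcium fluorescence / Measure: Max/basal fluorescence ratio as % of EC20–EC100 ACh window / Benchmarks: low control EC20 acetylcholine (0%), high control EC100 acetylcholine (100%) / Replicates: one well per compound, no replicates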
CHRM5 agonist = agonists of human muscarinic M5 receptor (CHRM5) | P08912 | CHO-K1 hM5 cells, Fluo-8 calcium fluorescence; 0% DMSO wells, 100% maximal acetylcholine response | activation, % at 3 µM | hit rate 0.19% among 360,000;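 active = activation above the run's mean over test compounds plus 3 SD, cut at about 23% in these data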;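 also: signal is peak over basal fluorescence ratio across the kinetic read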
M4 PAM = positive allosteric modulators of human muscarinic M4 receptor. hit rate 0.4% among 360,000. AID 624126. activation, % at 3 µM. CHO-K1 hM4/Gqi5, Fluo-8 calcium fluorescence, ACh EC20; 0% = ACh EC20, 100% = maximal ACh;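 active = activation above its plate's cutoff, the mean activation of sample wells plus 3 SD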
Target sequence (P08173 whole entry, looked up): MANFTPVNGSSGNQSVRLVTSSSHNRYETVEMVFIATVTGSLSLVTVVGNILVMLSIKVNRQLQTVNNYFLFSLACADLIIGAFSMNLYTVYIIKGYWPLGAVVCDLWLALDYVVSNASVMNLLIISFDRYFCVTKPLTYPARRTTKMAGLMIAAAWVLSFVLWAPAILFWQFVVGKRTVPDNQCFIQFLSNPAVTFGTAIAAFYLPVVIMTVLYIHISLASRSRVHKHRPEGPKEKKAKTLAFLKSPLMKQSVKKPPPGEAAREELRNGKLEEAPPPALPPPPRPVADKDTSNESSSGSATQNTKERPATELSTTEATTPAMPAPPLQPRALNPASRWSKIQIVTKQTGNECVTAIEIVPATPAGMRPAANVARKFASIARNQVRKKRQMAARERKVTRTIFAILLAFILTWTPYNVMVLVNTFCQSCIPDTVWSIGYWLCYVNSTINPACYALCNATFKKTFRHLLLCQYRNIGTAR
M4 ag = agonists of human muscarinic M4 receptor (CHRM4); CHO-K1 hM4/Gqi5, Fluo-8 calcium fluorescence; vehicle 0%, full acetylcholine response 100%; activation, % at 3 µM; AID 624127; hit rate 0.14% among 360,000; P08173;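 active = activation above the run mean over all test wells plus 3 SD, cut at about 32% in these data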;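 also: peak over basal fluorescence ratio per well then scaled between controls; 0% = DMSO wells and 100% = acetylcholine at EC100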
M4 antag = blocks acetylcholine activation of human M4 receptor; hit rate 0.73% among 360,000; P08173; inhibition, % at 3 µM; CHO-hM4 cells, ACh EC80, Fluo-8 calcium fluorescence;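 active = inhibition above its plate's cutoff, the mean inhibition of sample wells plus 3 SD, cut at about 27% in these data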;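 also: 0% = acetylcholine EC80 with DMSO and 100% = DMSO without agonist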
CHRM5 antagonist = antagonists of human muscarinic M5 receptor (CHRM5); P08912; CHO-hM5 cells, Fluo-8 calcium fluorescence, ACh EC80; inhibition, % at 3 µM; hit rate 0.59% among 360,000; AID 624040;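 active = inhibition above a per-plate cutoff, the mean of that plate's test compounds plus 3 SD, cut at about 27% in these data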;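 also: 0% = acetylcholine EC80 with DMSO and 100% = DMSO without agonist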
* hit, by the source's call. Sampled rows, rich in hits. Any-hit rate of the full collection: about 1.9%.

SMILES	CHRM5 PAM	CHRM5 agonist	M4 PAM	M4 ag	M4 antag	CHRM5 antagonist
O=C(c1ccc(F)cc1)N1CCN2C(=O)c3ccccc3C12c1ccc(Cl)cc1 (stereo unspecified)	-18	-11	-14	-1	7	47*
CSc1sc(C(=O)NCC2CC2)c2c1S(=O)(=O)N(C)c1ccccc1-2	-12	3	-9	7	-10	9
Cc1ccc2cc3c(N)c4c(C)ccc(C)c4nc3nc2c1	-6	5	6	3	-6	1
Cc1ccc(-c2csc(C(O)c3ccccc3)n2)cc1C (stereo unspecified)	2	-1	9	3	-7	0
COc1ccccc1NC(=O)C1CCCN(c2nc(C)cc(C)n2)C1 (stereo unspecified)	-7	-4	17*	-1	-4	8
O=C(O)CCn1c(=O)oc2cc(S(=O)(=O)N3CCCC3)ccc21	-2	2	1	0	3	11
CC1(c2ccc(OC(F)F)cc2)NC(=O)N(CC(=O)c2ccc3c(c2)OCO3)C1=O (stereo unspecified)	-21	42*	-8	40*	-8	5
COc1cccc2c1C1COC3C4CC(C(=O)O)C(C(C2)N13)N4C (stereo unspecified)	-3	1	13	1	-10	6
CCOC(=O)Cn1cnc(-c2ccc([N+](=O)[O-])cc2)c1	1	0	27*	3	3	2
O=C(c1cc2c(c(-c3cccc(-c4ccncc4)c3)n1)[C@@H](CCO)N(C(=O)c1ccc3c(c1)OCO3)C2)N1CCOCC1	-5	1	8	0	-14	-4
COC(=O)[C@]1(C)CCC[C@@]2(C)C3CC[C@]4(OC(C)=O)C[C@@]3(CCC21)CC4=O (stereo partly specified)	-25	-1	0	10	5	15
CCc1ccc2[nH]c(C(=O)Nc3ccc(C)c(F)c3)cc2c1	-2	-2	-4	2	3	18
Cc1ccc(-c2csc(N3CCC(NS(=O)(=O)c4ccc5c(c4)OCCO5)CC3)n2)cc1	-21	4	-10	10	21	28*
Cc1sc2ncnc(N3CCN(S(=O)(=O)c4ccc(C(C)(C)C)cc4)CC3)c2c1C	-3	2	6	2	-6	12
COc1ccc(CCn2cc(C#N)c(=O)[nH]c2=O)cc1OC	-14	-2	-2	2	-5	18
Cn1c(-c2ccc3c(c2)OCO3)cnc1NCc1ccccc1	-6	-8	-13	1	11	1
O=C(/C=C\c1cn(-c2ccccc2)nc1-c1ccc2c(c1)OCCO2)N1CCOCC1	-2	7	-4	5	1	3
CN(/N=C/c1ccc(-c2ccc([N+](=O)[O-])cc2)o1)c1ccccc1	-4	34*	-10	16	10	25
COc1ccc(-c2nc(C3CCCCC3)c3cc(OC)ccc3n2)cc1	4	1	5	0	-3	14
O=C(c1ccc(F)cc1)N1CCC2(CC1)NCCc1[nH]cnc12	3	-4	1	0	-4	3
Brc1ccc(-c2c[n+]3c(n2-c2ccccc2)SCC3)cc1	2	-18	-16	0	54*	6
COc1ccc2sc(-c3ccc(S(C)(=O)=O)cc3)c(C(=O)NCCc3c[nH]c4ccccc34)c2c1	-35	2	-11	24	34*	23
OCCC1CN(Cc2nc(-c3ccccc3)cs2)CCN1C1CCCC1 (stereo unspecified)	-9	-14	-57	1	53*	11
Cc1cccc(C)c1OCC(=O)Nc1ccc(N2CCOCC2)cc1	-4	-2	-7	0	6	10
Cc1ccccc1-n1c(SCC(=O)NC2CC2)nc2ccccc2c1=O	-3	1	-2	1	0	-2
SMILES	CHRM5 PAM	CHRM5 agonist	M4 PAM	M4 ag	M4 antag	CHRM5 antagonist
COc1ccc(CCN2C(=O)C(Oc3ccccc3C)C2c2ccc3c(c2)OCO3)cc1OC (stereo unspecified)	-16	-1	-6	5	29*	11
CCCc1cc(=O)[nH]c2nnc(SCC(=O)N3CC(C)OC(C)C3)n12 (stereo unspecified)	-3	2	0	0	2	8
Cc1oc(-c2ccccc2Cl)nc1CS(=O)CC(=O)NCc1ccc2c(c1)OCO2 (stereo unspecified)	23*	-1	3	2	-10	-26
O=C(COC(=O)c1ccccn1)NC12CC3CC(CC(C3)C1)C2	7	1	11	1	30*	4
O=C(CC1C(=O)NCCN1CC1CCCCC1)NCc1cc(F)ccc1F (stereo unspecified)	-15	-1	5	3	0	27*
CCCCCCCCCCCCCCCC[N+](C)(C)Cc1ccc(F)cc1	-35	-13	-10	0	36*	21
CC1CCc2c(sc(/N=C/N(C)C)c2C#N)C1 (stereo unspecified)	20*	-6	3	0	-3	-10
Cc1cc(C)n(-c2ccc([N+](=O)[O-])cc2)n1	2	-8	1	0	-25	-10
CCC(=O)Nc1ccc2c(c1)OC[C@@H](C)N(Cc1cccc(F)c1)C[C@@H](C)[C@@H](OC)CN(C)C2=O	9	1	-4	2	5	-6
Cc1ccc(-c2cc(C(=O)N3CCN(c4ccccc4O)CC3)c3ccccc3n2)cc1	-16	6	-6	8	-6	9
CC(=O)NCCNc1nc(NCc2cccs2)nc2ccsc12	-4	2	-7	5	1	0
COc1ccc(C2=NOC(Cn3nc(C(=O)NCc4ccc(OC(F)(F)F)cc4)cc3-c3ccccc3)C2)cc1 (stereo unspecified)	-2	2	-2	2	4	9
O=C(NCc1ccccc1)C(c1cccnc1)N(C(=O)c1ccccn1)c1ccc(F)cc1 (stereo unspecified)	0	1	-1	4	2	14
COc1ccccc1C(C#N)c1cccc(Cl)n1 (stereo unspecified)	-3	-4	-2	0	8	12
COc1ccc(C(C)NC(=O)Cc2ccc(Br)cc2)cc1 (stereo unspecified)	-6	-6	-4	37*	-7	6
CCN(CC)CCNC(=O)c1ccc(N)cc1	1	-1	-13	0	29*	-6
COc1ccc(S(=O)(=O)N2CCN(C(=O)C3COc4ccccc4O3)CC2)cc1 (stereo unspecified)	-15	2	-15	8	32*	14
Cc1cc2cc(CNC(=O)c3ccc(S(=O)(=O)N4CCCC4)cc3)ccc2n1C	-7	-1	-15	3	35*	8
